Assay results from PubChem BioAssay.
Results filed as inconclusive are left out. The source made the active and inactive calls.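 Rule for the calls, unless noted: active = RAM network inhibition above 8.4% in each of two replicates, 3 SD over the compound average; inconclusive = above 8.4% inhibition in only one replicate; inactive = 8.4% inhibition or less in each replicate.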

Experiments:
[1] = S. cerevisiae growth inhibition in permissive medium (OD615), pilot counter-assay for S. cerevisiae lifespan shortening project, permissive growth control (AID 705;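 active = growth inhibition above 25% in both replicates, a cutoff set 3 SD above the mean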); details: OD615, 24 h, at 10 µM, stronger effect = higher value
In short: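 assay system = Saccharomyces cerevisiae strain carrying genetically modified DeaD replicative-lifespan system | technique = absorbance (optical density) at 615 nm | buffer or medium = permissive raffinose/galactose medium | timing = cells pre-grown 4 h, then 24 h compound exposure, 30 °C humidified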

[2] = S. cerevisiae growth inhibition in restrictive medium, OD615, pilot screen, restrictive growth control, yeast lifespan reduction project (AID 706;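 active = growth inhibition above a set limit, 3 SD over mean compound inhibition, in both replicates, cut at about 43% in these data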;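 note: modified DeaD lifespan yeast strain shifted to restrictive glucose medium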); details: OD615, 48 h, at 10 µM, stronger effect = higher value
In short: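 System: modified S. cerevisiae. Buffer or medium: CSMM-D glucose medium. Incubation: 4 h pre-growth plus 48 h compound exposure, 30 °C. Detection: absorbance (optical density) measured at 615 nm.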

[3] = doxorubicin toxicity protection in MRP-1 cells – H69AR cells, CellTiter-Glo, duplicate, MRP-1 activator project, pilot screen (AID 807;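 active = viability increase at or above a cutoff of the median across tested compounds plus 3 SD, cut at about 8.5% in these data, passing the limit was not always enough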;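 note: compound pretreatment 18-22 h then 72 h combined with doxorubicin; 0% = doxorubicin alone and 100% = vehicle without doxorubicin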); details: H69AR viability with doxorubicin, CellTiter-Glo luminescence; at 10 µM; stronger effect = higher value
[4] = viability of HCT116 without oncogenic beta-catenin – human colon tumor cells, pilot screen (AID 823;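 active = cell viability at or below a set limit in both duplicate runs, the limit being the all-compound median minus 4 SD, cut at about 23% in these data, passing the limit was not always enough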;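 note: 0% = wells killed by 20 µM Hyamine and 100% = untreated DMSO cell wells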); details: HCT116 beta-catenin knockout viability, CellTiter-Glo, 60 h; at 10 µM; stronger effect = lower value
[5] = viability of PTEN-null HCT116 cells – cell-based, HCT116 clonal line, CellTiter-Glo, pilot screen (AID 824;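 active = viability at or below 27.92% in each of two runs, the all-compound median minus 4 SD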;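 note: 0% = 20 µM Hyamine control and 100% = vehicle cell control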); details: HCT116 PTEN-deleted viability, 60 h, at 10 µM, stronger effect = lower value
[6] = RAM pathway blockade in budding yeast – dse1pr::URA3 reporter, 5-FOA selection, pilot screen (AID 869;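 active = inhibition over a set limit, the all-compound mean plus 3 SD, in both replicate runs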;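 note: 0% = DMSO wells with no growth and 100% = 10 µM 1-NA-PP1 with full growth; RAM network block rescues cells from 5-FOA so hits raise OD615 growth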); details: S. cerevisiae dse1pr::URA3 5-FOA growth, OD615, 2 d; at 10 µM; stronger effect = higher value; strain carries analog-sensitive mutant Cbk1 kinase
[7] = RAM signaling pathway blockade in yeast – S. cerevisiae, Pdr1DBD-CYC8 efflux-inhibited sensitized strain, primary screen (AID 1298);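 note: 0% = DMSO untreated cells without growth and 100% = 10 µM 1-NA-PP1 full growth; higher means more yeast growth rescued from 5-FOA killing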; details: S. cerevisiae cbk1-as DSE1-URA3 strain, 5-FOA growth OD615, 2 d; at 50 µM; stronger effect = higher value

COc1cc(NC(=O)C(F)(F)F)cc(OC)c1
inactive: growth inhibition [1] -10.5% | growth inhibition [2] -13.3% | viability increase [3] -0.69% | viability [4] 98.2% | viability [5] 108% | inhibition [6] 0.22% | RAM network inhibition [7] 1.3%

CC(=O)N1c2ccccc2N(Cc2ccc(C)cc2C)C(=O)C1(C)C
inactive: growth inhibition [1] -6.6% | growth inhibition [2] 5.81% | viability increase [3] -6.55% | inhibition [6] 1.14% | RAM network inhibition [7] 9.4%
active: viability [4] 16% | viability [5] 20.7%

Cc1cnc(C(=O)OCC(=O)Nc2cc(Cl)cc(Cl)c2)cn1
inactive: growth inhibition [1] -14.2% | growth inhibition [2] -9.38% | viability increase [3] -5.97% | viability [4] 96.7% | viability [5] 88.5% | inhibition [6] 1.13% | RAM network inhibition [7] 5.88%

CCOC(=O)c1[nH]c2c(c1C)C(=O)CC(c1ccc(F)cc1)C2 (configuration not stated)
active: viability [4] 16.7% | viability [5] 20.4%
inactive: growth inhibition [1] -5.83% | growth inhibition [2] -18.5% | viability increase [3] -4.6% | inhibition [6] 0.11% | RAM network inhibition [7] 1.42%

Cc1cccc(-n2ncc3c(N4CCOCC4)ncnc32)c1
inactive: growth inhibition [1] 6.08% | growth inhibition [2] 17.2% | viability increase [3] -0.68% | viability [4] 101% | viability [5] 90.5% | inhibition [6] 1.59% | RAM network inhibition [7] 0.06%

CCOC(=O)C1C(=O)CC(C)(O)C(C(=O)OCC)C1c1ccco1 (configuration not stated)
inactive: growth inhibition [1] -11% | growth inhibition [2] -5.69% | viability increase [3] -1.04% | viability [4] 101% | viability [5] 103% | inhibition [6] 1.04% | RAM network inhibition [7] 2.45%

O=S(=O)(NCCCN1CCN(c2ccccc2F)CC1)c1cccc2cccnc12
inactive: growth inhibition [1] -1.96% | growth inhibition [2] 6.3% | viability increase [3] -2.92% | viability [4] 77.9% | viability [5] 77.4% | inhibition [6] 0.97% | RAM network inhibition [7] 5.43%

COC(=O)c1ccsc1NC(=O)c1ccc2c(c1)OCCO2
inactive: growth inhibition [1] 2.02% | growth inhibition [2] -2.86% | viability increase [3] -4.78% | viability [4] 81% | viability [5] 68.1% | inhibition [6] 1.8% | RAM network inhibition [7] 2.08%

CCOCCCNC(=O)C(c1ccc(OC)cc1)N(Cc1ccc2c(c1)OCO2)C(=O)CNC(C)=O (configuration not stated)
inactive: growth inhibition [1] -6.78% | growth inhibition [2] 3.73% | viability increase [3] 2.19% | viability [4] 104% | viability [5] 107% | inhibition [6] 1.34% | RAM network inhibition [7] 4.4%

O=C(Nc1nnc(-c2cccs2)o1)c1cccc(C(F)(F)F)c1
inactive: growth inhibition [1] -14.9% | growth inhibition [2] 7.83% | viability increase [3] -0.12% | inhibition [6] 1.56% | RAM network inhibition [7] 3.02%
active: viability [4] 15.5% | viability [5] 19.5%

CCn1c2ccccc2c2nnc(SCN3C(=O)c4ccccc4C3=O)nc21
inactive: growth inhibition [1] -12.1% | growth inhibition [2] -1.02% | viability increase [3] -3.94% | viability [4] 98.5% | viability [5] 100% | inhibition [6] 2.71% | RAM network inhibition [7] 5.66%

CCOc1ccc2nc(N3CCC(C(=O)N4CCN(C(=O)c5ccco5)CC4)CC3)sc2c1
inactive: growth inhibition [1] -10.8% | growth inhibition [2] -9.39% | viability increase [3] -4.93% | viability [4] 69.7% | viability [5] 77.7% | inhibition [6] 0.305% | RAM network inhibition [7] 3.91%

NC(=O)c1nc(C2CCCCC2)nc2c1[nH]c(=O)n2-c1ccc(F)cc1
inactive: growth inhibition [1] -13.1% | growth inhibition [2] -17.8% | viability increase [3] -3.71% | viability [4] 87.4% | viability [5] 86% | inhibition [6] 1.69% | RAM network inhibition [7] 5.24%

CCCn1c(C2CC(=O)N(c3cc(OC)ccc3OC)C2)nc2ccccc21 (configuration not stated)
inactive: growth inhibition [1] -6.39% | growth inhibition [2] -14.7% | viability increase [3] -2.88% | viability [4] 98.4% | viability [5] 94.8% | inhibition [6] 1.6% | RAM network inhibition [7] 5%

Cc1nc2ccc(N)cc2s1
inactive: growth inhibition [1] -15.7% | growth inhibition [2] -13.4% | viability increase [3] -2.73% | viability [4] 109% | viability [5] 112% | inhibition [6] 0.07% | RAM network inhibition [7] 1.25%

Cn1c(=O)oc2cc(S(=O)(=O)N3CCc4ccccc4C3)ccc21
inactive: growth inhibition [1] -14.7% | growth inhibition [2] -5.15% | viability increase [3] -2.36% | viability [4] 99.2% | viability [5] 91.9% | inhibition [6] 2.58% | RAM network inhibition [7] 5.77%

CC1CCC(n2c(=S)[nH]c3ccccc3c2=O)CC1 (configuration not stated)
inactive: growth inhibition [1] 13% | growth inhibition [2] 23% | viability increase [3] -4.34% | viability [4] 81.5% | viability [5] 75.4% | inhibition [6] 0.285% | RAM network inhibition [7] 5.25%

COc1ccc(NC(=O)CN2CC(c3ccccc3)CC2=O)cc1OC (configuration not stated)
inactive: growth inhibition [1] -17.9% | growth inhibition [2] -15.6% | viability increase [3] -1.08% | viability [4] 104% | viability [5] 95.1% | inhibition [6] 0.27% | RAM network inhibition [7] 2.86%

Cc1cc(C)n(-c2nc3ccccc3nc2N2CCOCC2)n1
inactive: growth inhibition [1] -12.6% | growth inhibition [2] 7.74% | viability increase [3] -1.22% | viability [4] 98% | viability [5] 98.3% | inhibition [6] 2.33% | RAM network inhibition [7] 2.25%

O=C(CCNS(=O)(=O)c1cccc2nsnc12)NCCc1ccccc1
inactive: growth inhibition [1] 3.27% | growth inhibition [2] -1.99% | viability increase [3] -1.34% | viability [4] 105% | viability [5] 97.6% | inhibition [6] 0.11% | RAM network inhibition [7] 1.2%

C=CCc1c(C)nc(SC)nc1Nc1ccc(C(C)=O)cc1
inactive: growth inhibition [1] -6.88% | growth inhibition [2] -6.6% | viability increase [3] -3.83% | viability [4] 83.8% | viability [5] 87.1% | inhibition [6] 1.53% | RAM network inhibition [7] 6.87%

COCCN(CCOC)C(=O)c1cc2sc3ccccc3c2s1
inactive: growth inhibition [1] -6.12% | growth inhibition [2] -4.95% | viability increase [3] 0.72% | viability [4] 92.4% | viability [5] 90.4% | inhibition [6] 0.11% | RAM network inhibition [7] 0.31%

COC(=O)c1ccc(C2c3c(n[nH]c3C)C(=O)N2c2ccc(C)cc2)cc1 (configuration not stated)
inactive: growth inhibition [1] 10.6% | growth inhibition [2] -0.115% | viability increase [3] 0.79% | viability [4] 70.6% | viability [5] 86.4% | inhibition [6] 0.34% | RAM network inhibition [7] 0.36%

Cc1c(=O)n(OCc2ccccc2)c2ccccc2[n+]1[O-]
inactive: growth inhibition [1] -0.885% | growth inhibition [2] 1.5% | viability increase [3] -3.92% | viability [4] 95.9% | viability [5] 95.8% | inhibition [6] 0.09% | RAM network inhibition [7] 9.74%

COc1ccc(OC)c2sc(NC(=O)c3ccc(Cl)s3)nc12
inactive: growth inhibition [1] -16.4% | growth inhibition [2] -10.6% | viability increase [3] -3.79% | inhibition [6] 3.47% | RAM network inhibition [7] 5.85%
active: viability [4] 22% | viability [5] 13.8%

Cc1ccc(C(=O)COC(=O)c2cnccn2)cc1
inactive: growth inhibition [1] -15.1% | growth inhibition [2] -10.8% | viability increase [3] -1.61% | viability [4] 104% | viability [5] 97.8% | inhibition [6] 2.19% | RAM network inhibition [7] 1.61%

O=C(Cn1nc(-c2ccc(Cl)cc2)ccc1=O)NCCN1CCOCC1
inactive: growth inhibition [1] -3.21% | growth inhibition [2] -12.3% | viability increase [3] -1.27% | viability [4] 100% | viability [5] 100% | inhibition [6] 0.355% | RAM network inhibition [7] 7.69%

CCCCNC(=O)CS(=O)Cc1nc(-c2cccc(Cl)c2)oc1C (configuration not stated)
inactive: growth inhibition [1] -2.86% | growth inhibition [2] 11.4% | viability increase [3] -0.78% | viability [4] 92.2% | viability [5] 97.3% | inhibition [6] 0.705% | RAM network inhibition [7] 6.02%

COc1cccc(-c2cc(C(=O)N3CCN(c4ncccn4)CC3)c3ccccc3n2)c1
inactive: growth inhibition [1] 0.09% | growth inhibition [2] -2.04% | viability increase [3] -6.25% | viability [4] 62% | viability [5] 64% | inhibition [6] 1.14% | RAM network inhibition [7] -0.21%

Cc1cc(NC(=O)CSCCc2ccncc2)no1
inactive: growth inhibition [1] -9.54% | growth inhibition [2] -5.15% | viability increase [3] -0.06% | viability [4] 99.7% | viability [5] 105% | inhibition [6] 0.675% | RAM network inhibition [7] 1.27%

CCOC(=O)N1CCC(NC(=O)c2cnc3n(c2=O)CCS3)CC1
inactive: growth inhibition [1] -1% | growth inhibition [2] -6.85% | viability increase [3] 1.34% | viability [4] 101% | viability [5] 100% | inhibition [6] 2.27% | RAM network inhibition [7] 1.68%

CCOC(=O)N1CCN(C(=O)CSc2nnc(-c3ccc(C(C)(C)C)cc3)o2)CC1
inactive: growth inhibition [1] -7.79% | growth inhibition [2] 8.32% | viability increase [3] -1.07% | viability [4] 85.2% | viability [5] 83.7% | inhibition [6] 0.505% | RAM network inhibition [7] 1.1%

O=C(c1ccccc1)N1CCn2c(nc3ccccc32)C1
inactive: growth inhibition [1] 3.33% | growth inhibition [2] 2.58% | viability increase [3] -0.73% | viability [4] 98.2% | viability [5] 98.2% | inhibition [6] 0.5% | RAM network inhibition [7] 6.85%

CC(C)CC(NS(=O)(=O)c1ccc2c(c1)oc(=O)n2C)C(=O)NC1CCCc2ccccc21 (configuration not stated)
inactive: growth inhibition [1] 0.005% | growth inhibition [2] -5.15% | viability increase [3] -6.23% | viability [4] 76.8% | viability [5] 71.8% | inhibition [6] 1.38% | RAM network inhibition [7] 6.99%

CCCCN(C)CCC(=O)Nc1ccc(OC)cc1OC
inactive: growth inhibition [1] -0.81% | growth inhibition [2] -1.21% | viability increase [3] -3.73% | viability [4] 88.5% | viability [5] 86.4% | inhibition [6] 2.29% | RAM network inhibition [7] -1.48%

O=C1NC(c2cccs2)C(C(=O)c2ccccc2)C(O)(C(F)(F)F)N1 (configuration not stated)
inactive: growth inhibition [1] -0.14% | growth inhibition [2] -7.88% | viability increase [3] -0.03% | viability [4] 94.8% | viability [5] 90.4% | inhibition [6] 0.61% | RAM network inhibition [7] 0.87%
